Laboratory results: ChEMBL document CHEMBL1150316, “Arylethynyltriazole acyclonucleosides inhibit hepatitis C virus replication” (Bioorg Med Chem Lett, 2008)
In brackets after ≈: the same amount, converted by molar mass.

Tests used:
Hepatitis C virus [1] = assay: Antiviral activity against Hepatitis C virus infected human Huh-5-2 cells assessed as inhibition of luciferase activity after 4 days by RNA replicon assay; assay type: functional, organism-based, Hepacivirus hominis; conditions: Huh-5-2, 96 h
In short: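 Huh-5-2 subgenomic HCV replicon cells seeded 5000/well in complete DMEM with 250 µg/mL G418, 24 h at 37 °C (5% CO2). Threefold serial compound dilutions then added in DMEM without G418, 4 days at 37 °C. Replication read as luciferase activity (Steady-Glo). EC50 = concentration giving 50% inhibition of luciferase signal.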

[2] = Cytotoxicity against human Huh-5-2 cells; assay type: cell-based
In short: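 Exponentially growing Huh-5-2 cells treated with compound. CC50 taken as the concentration that inhibits cell proliferation by 50%.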

Huh-5-2 = assay: Cytotoxicity against human Huh-5-2 cells at 50 ug/ml; assay type: cell-based
PaCa = assay: Cytotoxicity against human MIA PaCa cells upto 200 uM by MTT assay; assay type: functional, cell-based
In short: (§1)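 MiaPaCa, Capan-2 and PC-3 cells tested by MTT assay at concentrations up to 200 µM.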

Capan-2 = assay: Cytotoxicity against human Capan2 cells upto 200 uM by MTT assay; assay type: functional, cell-based; in short: as §1
PC-3 = assay: Cytotoxicity against human PC3 cells upto 200 uM by MTT assay; assay type: functional, cell-based; in short: as §1
Hepatitis C virus [3] = assay: Antiviral activity against Hepatitis C virus infected human Huh-9-13 cells assessed as reduction of HCV RNA level after 4 days by RT-PCR; assay type: functional, organism-based, Hepacivirus hominis; conditions: 96 h
In short: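 Huh-9-13 replicon cells seeded 5000/well in complete DMEM with 1,000 µg/mL G418, 24 h at 37 °C. Threefold serial compound dilutions added in DMEM without G418, 4 days at 37 °C. Monolayers PBS-washed, lysed in RLT buffer, replicon RNA measured by quantitative real-time PCR. EC50 = 50% reduction in HCV RNA versus untreated control.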

**Q.** With `Cc1ccc(C#Cc2nc(C(N)=O)nn2COCCO)cc1` as the compound, how does the EC50 (Hepatitis C virus [1]) read?
**A.** 16 µg/mL (≈ 53.3 µM)

**Q.** And the CC50 [2]?
**A.** > 50 µg/mL

**Q.** And the Activity (Huh-5-2)?
**A.** < 80%

**Q.** Which EC50 (Hepatitis C virus [1]) does the source give for `NC(=O)c1nc(C#Cc2cccc(F)c2)n(COCCO)n1` here?
**A.** 10 µg/mL (≈ 32.9 µM)

**Q.** What about the CC50 [2] of the same compound?
**A.** 29 µg/mL (≈ 95.3 µM)

**Q.** What does the source list for `NC(=O)c1nc(C#CC2(O)CCCC2)n(COCCO)n1`?
**A.** EC50 (Hepatitis C virus [1]): > 50 µg/mL; CC50 [2]: > 50 µg/mL

**Q.** Which EC50 (Hepatitis C virus [1]) does the source give for `NC(=O)c1nc(C#Cc2ccccc2F)n(COCCO)n1` here?
**A.** 20 µg/mL (≈ 65.7 µM)

**Q.** And the CC50 [2]?
**A.** > 50 µg/mL

**Q.** And the Activity (Huh-5-2)?
**A.** < 80%

**Q.** Which EC50 (Hepatitis C virus [1]) does the source give for `NC(=O)c1nc(C#CC2=CCCCC2)n(COCCO)n1` here?
**A.** > 50 µg/mL

**Q.** And the CC50 [2]?
**A.** > 50 µg/mL

**Q.** For `COc1ccc(C#Cc2nc(C(N)=O)nn2COCCO)cc1`, which EC50 (Hepatitis C virus [1]) is on record?
**A.** > 50 µg/mL

**Q.** What about the CC50 [2] of the same compound?
**A.** > 50 µg/mL

**Q.** What does the source list for `NC(=O)c1nc(C#Cc2ccc(F)cc2)n(COCCO)n1`?
**A.** EC50 (Hepatitis C virus [1]): 22 µg/mL (≈ 72.3 µM); CC50 [2]: > 50 µg/mL; Activity (PaCa): Not toxic; Activity (Capan-2): Not toxic; Activity (PC-3): Not toxic

**Q.** What does the source list for `NC(=O)c1ncn([C@@H]2O[C@H](CO)[C@@H](O)[C@H]2O)n1` [RIBAVIRIN]?
**A.** EC50 (Hepatitis C virus [1]): 7 µg/mL (≈ 28.7 µM); CC50 [2]: 21 µg/mL (≈ 86 µM)

**Q.** Which EC50 (Hepatitis C virus [1]) does the source give for `NC(=O)c1nc(C#Cc2ccccc2)n(COCCO)n1` here?
**A.** 18 µg/mL (≈ 62.9 µM)

**Q.** And the CC50 [2]?
**A.** > 50 µg/mL

**Q.** And the EC50 (Hepatitis C virus [3])?
**A.** > 50 µg/mL

**Q.** What about the Activity (PaCa) of the same compound?
**A.** Not toxic

**Q.** What about the Activity (Capan-2) of the same compound?
**A.** Not toxic

**Q.** And the Activity (PC-3)?
**A.** Not toxic

**Q.** Which results are given for `NC(=O)c1nc(C#CCCCCl)n(COCCO)n1`?
**A.** EC50 (Hepatitis C virus [1]): > 50 µg/mL; CC50 [2]: > 50 µg/mL

**Q.** With `NC(=O)c1nc(C#Cc2ccc(C(F)(F)F)cc2)n(COCCO)n1` as the compound, how does the EC50 (Hepatitis C virus [1]) read?
**A.** 5 µg/mL (≈ 14.1 µM)

**Q.** And the CC50 [2]?
**A.** 20 µg/mL (≈ 56.5 µM)

**Q.** What does the source list for `NC(=O)c1nc(C#CC2(O)CCCCC2)n(COCCO)n1`?
**A.** EC50 (Hepatitis C virus [1]): > 50 µg/mL; CC50 [2]: > 50 µg/mL

**Q.** For `CCCCCc1ccc(C#Cc2nc(C(N)=O)nn2COCCO)cc1`, which EC50 (Hepatitis C virus [1]) is on record?
**A.** 22 µg/mL (≈ 61.7 µM)

**Q.** What about the CC50 [2] of the same compound?
**A.** 25 µg/mL (≈ 70.1 µM)
